From ChEMBL document CHEMBL4513216, “Probing the Open Global Health Chemical Diversity Library for Multistage-Active Starting Points for Next-Generation Antimalarials” (ACS Infect Dis, 2020)

Test: Toxicity liver stage against HepG2, at 10uM
Assay type: cell-based
Parameters: test concentration 10 uM, cell line HepG2-A16-CD81EGFP
Details: human, HepG2-A16-CD81EGFP cells; read-out: INHIBITION
Method in brief: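 Uninfected HepG2-A16-CD81EGFP cells, 3 × 10^3 per well, 1536-well, plated on prespotted compound at 10 μM final, parasite-free screening media added to match infected plates; puromycin 10 μM positive, DMSO 0.5% negative; run in parallel with 48 h PbLuc assay at 37 °C, 5% CO2; viability by CellTiter-Glo luminescence, normalized to controls.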

Row | SMILES | cytotoxicity at 10 µM [%]
1 | CCN(CC)C(=O)CSc1nnc(CCNC(=O)OC(C)(C)C)o1 | 12
2 | CC(=O)N(C)Cc1ccccc1NC(=O)c1cnn(C)c1C | 2.31
3 | COC(=O)c1cccc2nc([C@H]3CCN(C4CCN(C)CC4)C3)oc12 | -3.54
4 | CC(C)(C)CNC1(Cc2cc(C(C)(C)O)on2)COC1 | -6.11
5 | CNC(=O)[C@@H](C1CCCCC1)N1CCC[C@H]1C(=O)NC1CC1 | 5.56
6 | CNC(=O)c1ccccc1-c1ccc(S(C)(=O)=O)cc1 | -2.07
7 | CCOC(=O)CNC(=O)C1OC(c2ccccc2)=NN1C(C)=O (stereo unspecified) | 0.53
8 | Cc1c(-c2ccccc2)nc2c(c(C)c(C)n2CCN(C)C)c1N | 24.6
9 | COc1ccccc1CNc1c(N2CCN(C(C)=O)CC2)c(=O)c1=O | -0.707
10 | COCCNC(=O)c1cc(-c2ccc3c(c2)CCO3)n[nH]1 | 0.843
11 | O=C(Nc1ncnc2c1CCC2)c1ccc2c(c1)OCO2 | 4.42
12 | O=C1CCCC2(CCN(C(=O)c3cnccn3)CC2)N1 | -12.9
13 | O=C(NC1CCCC1)c1n[nH]c2c1CNCC2 | 0.582
14 | CC(=O)N1CCCc2sc(C(=O)NC3CC3)nc21 | -132
15 | CS(=O)(=O)N[C@H]1COC[C@@H]2CN(Cc3ccco3)C[C@@H]21 | 9.12
16 | O=C(NCC1CC1)C1CN(Cc2cccs2)Cc2ccnn2C1 (stereo unspecified) | -3.94
17 | O=C(O)c1nc(SCc2ccc(F)cc2)ncc1Br | -3.11
18 | CC(C)n1[nH]c(=O)c2c1NC(=O)CC2c1ccncc1 (stereo unspecified) | -4.66
19 | O=C(Cn1nc2c(cc1=O)CCCC2)N[C@@H](C(=O)O)c1ccccc1 | 5.76
20 | CC(=O)c1cccc(NC(=O)COc2c(C)n(C)ccc2=O)c1 | 2.45
21 | O=C(CSC1=NS(=O)(=O)c2cc(F)ccc2N1)c1ccc(Cl)cc1 | 10.3
22 | Cc1cc2nc(SCC(=O)N3CCCC3)n(C(C)C)c(=O)c2[nH]1 | -7.53
23 | CS(=O)(=O)N1Cc2nccn2CC(Cn2ncccc2=O)C1 (stereo unspecified) | -2.04

Row | SMILES | cytotoxicity at 10 µM [%]
24 | Cc1csc([C@@H]2C[C@@H]3CCN(C(=O)c4ccnnc4)C[C@H]3O2)n1 | 4.49
25 | CCn1cc(Cn2cc(Cl)c(N)n2)c(C)n1 | -6.56
26 | Cn1cc(Br)c(C(=O)NCCCn2cc(Cl)cn2)n1 | -1.49
27 | COCc1nc(N(C)C)ncc1C(=O)Nc1ccc(Cl)cc1 | 0.474
28 | Cc1noc(C)c1-c1nc(C2CCCN(CCC(N)=O)C2)ccc1CO (stereo unspecified) | -2.66
29 | CCS(=O)(=O)N1C[C@@H](O)[C@H](Oc2cccc(F)c2)C1 | -3.65
30 | CS(=O)(=O)N1C[C@@H](O)[C@H](N2CCN(c3ccccc3)CC2)C1 | 20.3
31 | CC(=O)N1CCC(C(=O)N2CCCC(Cc3cccc(C)n3)C2)CC1 (stereo unspecified) | -18.6
32 | Cc1ccc(=O)n(CC2(O)CCN(Cc3c(F)cccc3F)CC2)n1 | -17.6
33 | CN1CCc2nc(C3CCCN(C(=O)CC(C)(C)C)C3)ncc2C1 (stereo unspecified) | -10.3
34 | CCOCCSc1nnc(Cc2ccccc2F)o1 | 8.45
35 | Cc1cncc(NCc2ccccc2N2CCOCC2)c1 | 6.02
36 | COc1ccc(NC(=O)c2cccc(OC)c2OC)cc1 | 18.5
37 | Cc1ccc(OCCN(C)S(=O)(=O)N2CCOCC2)cc1 | 0.651
38 | COc1cccc(COCC(=O)NC2CCN(CC(N)=O)CC2)c1 | -8.47
39 | Cc1cc(C)n(CC(C)CNC(=O)CCc2ccco2)n1 (stereo unspecified) | -1.05
40 | CNC(=O)C1CCCCN1C(=O)c1csc(-c2ccc(C)o2)n1 (stereo unspecified) | 7.55
41 | Cc1ccc(F)c2c1N(C(=O)Cc1c(C)nn(C)c1C)CCC2 | 12.7
42 | CNC(=O)Cc1noc(-c2cc3c(s2)CCC(C)C3)n1 (stereo unspecified) | 4.75
43 | O=C(NC1CCS(=O)(=O)C1)c1ccccc1SCc1cscn1 (stereo unspecified) | -1.53
44 | O=C(NC1CCS(=O)(=O)C1)c1ccc(SCc2cscn2)cc1 (stereo unspecified) | -1.23
45 | CCC(CNC(=O)CCn1cncn1)N1CCc2ccccc2C1 (stereo unspecified) | -137
46 | CC1CN(C(=O)Nc2cc(C(F)(F)F)c[nH]c2=O)CC(C)(C)O1 (stereo unspecified) | 8.96

Row | SMILES | cytotoxicity at 10 µM [%]
47 | CCc1ccc(S(=O)(=O)N2CCCn3ncnc32)s1 | -0.908
48 | COc1ccc2c(c1)CCCC2CC(=O)O (stereo unspecified) | -2.74
49 | COC(=O)c1cccc(S(=O)(=O)Nc2ccc(F)c(C(N)=O)c2)c1 | 8.67
50 | O=C(c1ccc(CN2CC(n3cccn3)C2)cc1)N1CCCC1 | 9.56
51 | Cn1ccnc1CN1CCN(c2ncnc3ccsc23)CC1 | -7.95
52 | CC1CCCN(Cc2ccc(CNC(=O)NCc3ccon3)cc2)C1 (stereo unspecified) | -10
53 | Cn1cnc(S(=O)(=O)Nc2cc(C(N)=O)ccc2Cl)c1 | 3.86
54 | COC(=O)N1CCC(Nc2ccc(Cl)c(C#N)n2)C1 (stereo unspecified) | -3.44
55 | CNC(=O)CN1CCC(NC2CSCCc3ccccc32)CC1 (stereo unspecified) | -4.28
56 | COc1cc(C2(C(=O)NCCn3ccnc3)CCCC2)ccc1C | 8
57 | O=C(c1cc2c([nH]c1=O)CCC2)N1CCCC1c1ccccc1 (stereo unspecified) | -5.76
58 | CC(=O)NCCNC(=O)c1cccc(Cn2nc(C)cc2C)c1 | -10.3
59 | CC(C)c1nn(C)c(N2CCOCC2)c1CNCc1nncn1C | 5.59
60 | O=C(c1c[nH]c2ncccc12)N1CCC(COc2ccccc2)CC1 | 14.4
61 | Cc1ccc(CCNC(=O)NCCCC(N)=O)c(C)c1 | 5.71
62 | CCC(Nc1nnnn1-c1ccccc1)C(=O)Nc1ccccc1C (stereo unspecified) | -13.1
63 | Nc1cc2c(nn1)CCN(C(=O)c1cccnc1Oc1ccccc1)C2 | -11.6
64 | CCc1cc(CNC(=O)N2Cc3ccccc3N(C)CC2C)on1 (stereo unspecified) | 4.38
65 | CCNC(=O)CN1CCCN(C(=O)C2CCCc3[nH]ncc32)CC1 (stereo unspecified) | 4
66 | Cc1cc(NS(=O)(=O)c2ccccc2F)ccc1-n1cccc1C(=O)O | -5.67
67 | CCCC(C)C(=O)NCc1cn2cc(Br)ccc2n1 (stereo unspecified) | -6.6
68 | N#Cc1cccc(C(=O)NC2CCc3c(ccc(=O)n3CC3CC3)C2)c1 (stereo unspecified) | 0.908
69 | C[C@H]1C[C@H]2CN(C(=O)CCc3ccccc3)CC[C@H]2O1 | -75.6

Row | SMILES | cytotoxicity at 10 µM [%]
70 | CCC(CO)N(Cc1cccc(O)c1)Cc1ccccc1C (stereo unspecified) | -8.22
71 | O=C1[C@@H]2C[C@H](O)CCN2C(=O)CN1CCSc1ccccn1 | -2.96
72 | CCOCc1nc2c(c(N3CC=CC3)n1)CCN(Cc1ccco1)CC2 | -3.81
73 | COc1cnc(N2C[C@@H](CN3CCOCC3)C[C@H](CO)C2)nc1 | -6.16
74 | CN(C)CC1(O)CCCN(c2noc(-c3ccccc3)n2)CC1 (stereo unspecified) | 0.0264
75 | Cc1nnsc1C(=O)N1CCCC(c2nccn2Cc2cscn2)C1 (stereo unspecified) | 2.62
76 | O=C1CC[C@H]2CN(c3ncc(F)cn3)CC[C@H]2N1CCc1ccccn1 | 4.83
77 | O=C(c1cccc(C2CCNC2)c1)N1CCC(c2ccncc2)CC1 (stereo unspecified) | -1.12
78 | CCN(CC)C(=O)Cn1cc(-c2nc(-c3ccccc3C)no2)nn1 | -2.46
79 | CC(C)(CNC(=O)c1ccco1)CNC(=O)c1ccco1 | -3.97
80 | Cc1nnc(SCC(=O)NCC(c2ccccc2Cl)N(C)C)s1 (stereo unspecified) | 2.67
81 | O=C(COc1cccc(Cl)c1)N1CCOCC(O)(CN2CCCC2)C1 (stereo unspecified) | -4.68
82 | COc1nccnc1-c1cccc(-c2ccn(CC3COCCO3)n2)c1 (stereo unspecified) | -3.65
83 | Cc1nc(C(=O)N2CCC(c3nnc(Cn4ccnc4)n3C)CC2)cs1 | -127
84 | CN(C)S(=O)(=O)N1CCCCC1CCc1ccc(O)cc1 (stereo unspecified) | 4.32
85 | Cc1ccc(CN2C[C@@H](C(=O)O)[C@H](c3ccccn3)C2)o1 | -3.88
86 | CC(=O)c1cn(CC(=O)N2CCCC(O)(CO)C2)c2ccccc12 (stereo unspecified) | -4.87
87 | Cc1csc(CNc2ccc(-c3nc(C4CC4)no3)cn2)n1 | -16.2
88 | NC1CCCc2c1cnn2-c1cc(F)cc(F)c1 (stereo unspecified) | 6.54
89 | O=C(NCCc1cccnc1)c1cn(CCN2CCNCC2)nn1 | -7.82
90 | Cc1nc(C)c(CC(=O)N2C[C@@H](C(=O)O)[C@H](c3ccncc3)C2)s1 | -127
91 | CCN1CCCC1CNC(=O)c1cc(COc2cccc(F)c2)[nH]n1 (stereo unspecified) | -5.96
92 | Cc1ccccc1CSc1nc(N)cc(N2CCOC(C(N)=O)C2)n1 (stereo unspecified) | 5.27

Row | SMILES | cytotoxicity at 10 µM [%]
93 | Cc1oc(C(=O)O)cc1S(=O)(=O)Nc1ccc(Br)cc1Cl | -5.09
94 | CC(=O)N1CCN(C(=O)Nc2cnc3c(cnn3C(C)C)c2)CC1 | -0.192
95 | O=C(c1cc2c(s1)CCC2)N1CCCC1Cn1cccn1 (stereo unspecified) | -3.12
96 | CC(C)c1nc(C2CCCN(C(=O)CCCn3ccnc3)C2)no1 (stereo unspecified) | -17.2
97 | O=C(CCc1ccccc1)N1CC(n2cncn2)C1 | -15.7
98 | CN(C)c1cc(CNC(=O)c2ccccc2S(C)(=O)=O)ccn1 | -10.7
99 | CS(=O)(=O)c1cccc(C(N)c2ccccc2)c1 (stereo unspecified) | -19.3
100 | CC(Cc1ccc(Cl)cc1)NC(=O)Nc1cnn(CC(N)=O)c1 (stereo unspecified) | -5.86
101 | Cc1csc(N2CCN(C(=O)NCCNc3ncccn3)CC2)n1 | -18.8
102 | CCOCC(O)CN1CCN(C(=O)C2CCCC2)CC1 (stereo unspecified) | -13
103 | Cc1ccc(N2CCCC(NCc3cccs3)C2)nn1 (stereo unspecified) | -33
104 | Cc1ccc(N2CCCC(NCc3ccc4c(c3)OCCO4)C2)nn1 (stereo unspecified) | -20.1
105 | C=C1c2ccccc2C(=O)N1CCC(=O)N1CCNC(=O)C1 | -4.12
106 | CC1CN(c2ccc(CNC(=O)c3ccn(C)c(=O)c3)cn2)CCO1 (stereo unspecified) | 2.82
107 | CC(C)n1ccnc1CN1CCCN(C(=O)COC2CCCC2)CC1 | -0.602
108 | O=c1n(CCSCc2ccccc2F)nc2ccccn12 | 0.168
109 | CNC(=O)[C@@H](C1CC1)N1CCC[C@H]1C(=O)NCC(C)C | -2.45
110 | Cc1ncsc1CN1C[C@H](OCc2ccncc2)[C@H]2OCCC[C@H]21 | -139
111 | Cc1oc(C(C)C)cc1C(=O)N1C[C@@H]2CC[C@H]1CN(S(=O)(=O)N(C)C)C2 | -127
